CHRM4 antagonist: antagonists of human muscarinic M4 receptor (CHRM4); inhibition, % at 3 µM; actives 0.73% (n = 360,000); CHO-hM4 cells, ACh EC80, Fluo-8 calcium fluorescence; P08173; AID 624125;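 active = inhibition above its plate's cutoff, the mean inhibition of sample wells plus 3 SD, cut at about 27% in these data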;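 also: 0% = acetylcholine EC80 with DMSO and 100% = DMSO without agonist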
Target sequence (P08173 whole entry, looked up): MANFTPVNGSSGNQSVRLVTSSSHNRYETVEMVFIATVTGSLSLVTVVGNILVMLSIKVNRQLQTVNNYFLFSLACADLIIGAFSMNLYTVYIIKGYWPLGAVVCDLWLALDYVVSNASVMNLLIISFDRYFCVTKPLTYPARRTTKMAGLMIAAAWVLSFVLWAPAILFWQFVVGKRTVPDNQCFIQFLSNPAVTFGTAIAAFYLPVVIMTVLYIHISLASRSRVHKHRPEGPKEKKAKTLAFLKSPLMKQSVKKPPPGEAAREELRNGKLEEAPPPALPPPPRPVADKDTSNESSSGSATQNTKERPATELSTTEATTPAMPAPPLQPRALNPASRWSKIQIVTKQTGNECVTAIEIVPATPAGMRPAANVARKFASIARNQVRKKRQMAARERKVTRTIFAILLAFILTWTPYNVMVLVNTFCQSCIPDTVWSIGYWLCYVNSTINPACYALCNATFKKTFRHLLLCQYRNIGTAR
CHRM4 agonist: CHRM4 agonism in calcium assay | P08173 | CHO-K1 hM4/Gqi5, Fluo-8 calcium fluorescence; vehicle 0%, full acetylcholine response 100% | activation, % at 3 µM | actives 0.14% (n = 360,000) | AID 624127;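 active = activation above the run mean over all test wells plus 3 SD, cut at about 32% in these data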;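 also: peak over basal fluorescence ratio per well then scaled between controls; 0% = DMSO wells and 100% = acetylcholine at EC100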
CHRM5 PAM: positive allosteric modulators of human muscarinic M5 receptor; P08912; CHO-K1 hM5, Fluo-8 calcium, ACh EC20 PAM; 0% = ACh EC20, 100% = ACh EC100; activation, % at 3 µM; actives 0.3% (n = 360,000); AID 624038;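 active = activation above the run cutoff, the mean activation of all test compounds plus 3 SD, cut at about 18% in these data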
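Assay system: CHO-K1 hM5 cells / Incubation: Fluo-8 loading 80 min at 37 °C plus 30 min room temperature / Technique: Fluo-8 calcium dye fluorescence, kinetic read / Repeats: single replicate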
CHRM5 antagonist: CHRM5 antagonism in calcium assay | P08912 | CHO-hM5 cells, Fluo-8 calcium fluorescence, ACh EC80 | inhibition, % at 3 µM | actives 0.59% (n = 360,000) | AID 624040;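 active = inhibition above a per-plate cutoff, the mean of that plate's test compounds plus 3 SD, cut at about 27% in these data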;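 also: 0% = acetylcholine EC80 with DMSO and 100% = DMSO without agonist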
CHRM5 agonist: agonists of human muscarinic M5 receptor (CHRM5); P08912; CHO-K1 hM5 cells, Fluo-8 calcium fluorescence; 0% DMSO wells, 100% maximal acetylcholine response; activation, % at 3 µM; actives 0.19% (n = 360,000);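 active = activation above the run's mean over test compounds plus 3 SD, cut at about 23% in these data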;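 also: signal is peak over basal fluorescence ratio across the kinetic read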
M4 PAM: potentiates acetylcholine response at human M4 receptor. P08173. CHO-K1 hM4/Gqi5, Fluo-8 calcium fluorescence, ACh EC20; 0% = ACh EC20, 100% = maximal ACh. activation, % at 3 µM. actives 0.4% (n = 360,000). AID 624126;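 active = activation above its plate's cutoff, the mean activation of sample wells plus 3 SD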
* hit, by the source's call; ! = not confirmed by another sample. A selection: hits, their analogues and other compounds. The true share with any hit is near 1.8%.

SMILES | CHRM4 antagonist | CHRM4 agonist | CHRM5 PAM | CHRM5 antagonist | CHRM5 agonist | M4 PAM
O=C(CCNC(=O)Cn1ccc2ccccc2c1=O)NCC1CCCC1c1ccccc1 (stereo unspecified) | 12 | 0 | 2 | 6 | -2 | 3
O=C1CSC(c2ccccn2)N1c1ccccc1 (stereo unspecified) | 0 | 1 | 3 | 1 | -1 | 10
Cn1c(N)c(-c2ccccc2)c2ccc([N+](=O)[O-])cc2c1=O | 17 | 56* | -9 | 16 | 23 | -20
CCN1CCN(CCCNC(=O)C2CCCN(c3nnc(-n4cccc4)s3)C2)CC1 (stereo unspecified) | -10 | 0 | -2 | -4 | -2 | 27*
CC1(C)CNC(=O)CC(C)(C)N1 | -1 | 1 | 1 | -10 | -4 | 5
CCc1ccccc1N(CC(=O)NC(C)(C)CC)C(=O)CCC(=O)Nc1nccs1 | 3 | 0 | 5 | -2 | 5 | -3
CCN(Cc1ccccc1)Cc1ccc(OCc2ccccc2)cc1 | 27* | -2 | -16 | 14 | -16 | -13
CC(C)c1ccc(OCC(=O)NC(=S)Nc2ccc3c4c(cccc24)CC3)cc1 | 30* | 2 | 9 | -3 | 2 | 5
COc1cc(C(=O)Nc2scc(-c3ccccc3)c2C(=O)O)cc(OC)c1OC | 0 | 3 | 1 | 4 | -1 | 1
COc1cccc(-c2nc(C#N)c(N3CCN(C(=O)c4ccco4)CC3)o2)c1 | 3 | 1 | 5 | -8 | -3 | 22*
N#CCC(=O)Nc1ccc(C(=O)OCC(=O)Nc2ccccc2Sc2ccccc2)cc1 | 20 | 24 | -15 | 28* | 3 | -14
Cc1ccc(C(=O)NCC(=O)NCCCc2ccccc2)cc1 | -1 | 0 | -1 | 5 | -4 | -1
Cc1c(C(=O)Nc2ccc3c(c2)OCCO3)oc2ccc(Br)cc12 | -10 | 1 | 4 | 2 | -3 | 23*
CC1CC2C3CCC4=CC(=O)C=CC4(C)C3(F)C(O)CC2(C)C1(O)C(=O)CO (stereo unspecified) | 9 | 1 | 3 | 8 | -1 | 16
O=C(O)CSc1nnc(-c2cccc(S(=O)(=O)N3CCOCC3)c2)n1-c1cccc(Cl)c1 | 1 | 1 | 8 | 1 | 2 | 9
CC(Sc1ccc(Cl)cc1)C(=O)Nc1ccc(S(=O)(=O)N2CCOCC2)cc1 (stereo unspecified) | -4 | 26 | 7 | 6 | 39* | -7
CC(C)N1CCN(C(=O)c2ccc(NC(=O)c3ccc(Br)o3)cc2)CC1 | 0 | 1 | 20* | -2 | 3 | 10
S=C(Nc1ccc(Nc2ccccc2)cc1)NN1CCOCC1 | 2 | 3 | -3 | 6 | 1 | 6
CCOC(=O)CCc1nn(C)c(=O)c2ccccc12 | 0 | 3 | -14 | 67* | -3 | 8
Cc1ccc2[nH]c(CNC(=O)c3ccc(F)cc3)cc2c1 | -2 | 5 | -2 | 5 | -2 | 3
CCC(O)CNC(=O)NC(=C(Cl)Cl)c1ccc(C)c(F)c1 (stereo unspecified) | -10 | 0 | 22* | 5 | 0 | 9
O=C(c1ccccc1)c1ccc(NCCCn2ccnc2)c([N+](=O)[O-])c1 | 6 | 8 | -13 | 7 | -5 | -8
CC1CCCCN1CC(=O)Nc1ccc(Oc2ccccc2)cc1 (stereo unspecified) | 57* | 2 | -14 | -3 | -13 | -15
COc1ccc(-c2noc(CCC(=O)NCC3CCCO3)n2)cc1OC (stereo unspecified) | 27* | 0 | -4 | 16 | -4 | -6
CC(C)Oc1cccc(C(=O)NC(=S)Nc2ccc(N3CCN(C)CC3)cc2)c1 | 39* | 7 | -36 | 15 | -19 | -54
SMILES | CHRM4 antagonist | CHRM4 agonist | CHRM5 PAM | CHRM5 antagonist | CHRM5 agonist | M4 PAM
COc1ccc(NC(=O)c2cccs2)cc1C(=O)N1CCN(c2ccccc2)CC1 | 8 | 10 | -12 | 11 | -1 | -10
Cc1ccc(Nc2ccc(NCc3ccccc3)nn2)cc1C | 3 | 12 | -10 | -4 | -2 | -13
CNc1sc(C(=O)c2cccs2)c(N)c1-c1nc2ccccc2s1 | 34* | 2 | 6 | 20 | 2 | 1
OCCOc1nnnn1-c1ccccc1 | 1 | 1 | 6 | -5 | 1 | 10
COc1cc(Cl)c(C)cc1NC(=O)COc1cc(C)nc(C(C)C)n1 | 3 | 1 | -9 | 8 | -2 | 33*
CCN(c1ccccc1)S(=O)(=O)c1ccc(NC(=O)c2nc(S(C)(=O)=O)ncc2Cl)cc1 | 75* | 36* | -13 | 29* | 3 | -15
COc1ccc(C2CC(=O)C(C=NCCO)=C(O)C2)cc1OC (stereo unspecified) | 4 | 1 | 4 | -8 | 1 | 13
CNc1sc(C(=O)c2ccc(F)cc2)c(N)c1-c1nc2ccccc2s1 | 32* | 3 | -5 | 19 | 0 | 15
COc1ccc(C(C)(C)C)cc1NC(=O)COc1ccc(-c2nnco2)cc1 | 1 | 4 | -1 | 11 | 4 | 7
COc1cc(/C=C2\SC(=Nc3ccccc3)NC2=O)cc(Cl)c1O | 44* | 84* | -20 | 45* | 64* | -22
OCCN1CCN(CC/C=C2/c3ccccc3Sc3ccc(C(F)(F)F)cc32)CC1 | 4 | 7 | -6 | 9 | 1 | -13
Fc1ccc(-[n+]2nc(Nc3ccccc3)sc2-c2c3ccccc3cc3ccccc23)cc1 | 9 | 16 | -20 | 39* | 36* | -3
O=C(COc1cccnc1[N+](=O)[O-])c1c[nH]c2ccccc12 | 34* | 4 | 14 | -4 | -1 | 14
CCCCNC(=O)c1cn(C)c2ccc(S(=O)(=O)N3CC(C)CC(C)C3)cc2c1=O (stereo unspecified) | -10 | 0 | 7 | -3 | -1 | 11
CC1=C(C(=O)N2CCOCC2)C(c2ccccc2F)NC(=O)N1 (stereo unspecified) | 3 | 0 | -8 | 4 | -4 | 0
COc1ccc(-n2nnnc2C(c2ccccc2)N2CCN(C/C=C/c3ccccc3)CC2)cc1 (stereo unspecified) | 32* | 3 | -22 | 72* | -8 | -16
CCOc1ccc(/C=C2\CCCc3c2nc2ccccc2c3C(=O)O)cc1OC | 16 | 78* | -24 | 17 | 249* | -18
